Legend:
[1] = Log of (Cbrain/Cblood) in rats; conditions: rat
[2] = Partition coefficient (Log Pn, neutral form, cyclohexane/water); type: ADME
Outline: (§1)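 Shake-flask partitioning at 37 °C in 1-octanol/water and cyclohexane/water, with buffer salts setting aqueous pH. Aqueous-phase compound concentration was read spectrophotometrically before and after partitioning. Neutral-form log P was calculated from eq 1 using the measured log P at a stated pH and the pKa. Values are means of ≥2 determinations. Δlog P = log P(octanol) − log P(cyclohexane).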

[3] = (§2) Logarithm of partition coefficient of the neutral form of compound given for octanol/water solvent system; type: physicochemical
Outline: as §1, with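 “pKa.” for “pKa. Values are means of ≥2 determinations. Δlog P = log P(octanol) − log P(cyclohexane).”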

[4] = Change in logarithm of partition coefficient of the compound; type: physicochemical; conditions: octanol/water; outline: as §1
[5] = Log (Cbrain/Cblood) in rats; conditions: rat
[6] = target: Histamine H2 receptor (Cavia porcellus) (UniProt P47747); experiment: In vitro Histamine H2 receptor antagonist activity in the histamine-stimulated guinea pig right atrium; type: functional, tissue-based; conditions: Cardiac atrium
Histamine H2 receptor (Cavia porcellus), sequence (P47747 whole entry): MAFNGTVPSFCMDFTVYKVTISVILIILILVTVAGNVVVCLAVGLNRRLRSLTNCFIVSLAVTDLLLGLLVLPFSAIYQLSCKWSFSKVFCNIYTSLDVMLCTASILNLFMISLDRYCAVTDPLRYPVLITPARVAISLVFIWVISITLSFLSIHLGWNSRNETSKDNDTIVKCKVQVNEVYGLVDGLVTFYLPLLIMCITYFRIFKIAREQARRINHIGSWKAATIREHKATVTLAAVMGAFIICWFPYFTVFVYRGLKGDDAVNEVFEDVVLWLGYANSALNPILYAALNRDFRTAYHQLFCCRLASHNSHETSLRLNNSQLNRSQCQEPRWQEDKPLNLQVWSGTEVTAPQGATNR

[7] = Delta logPoct-cyc; type: ADME; conditions: octanol/water
Outline: as §1, with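 “pKa.” for “pKa. Values are means of ≥2 determinations. Δlog P = log P(octanol) − log P(cyclohexane).”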

[8] = Logarithm of partition coefficient of the neutral form of compound given for […]/water solvent system; type: physicochemical; conditions: octanol/water
[9] = as §2; type: physicochemical; outline: as §1; remark: listed apart in the source

SMILES	Log Pn [2]	logP [3]	delta Log P [4]	-Log KB [6]	Kp ([1]; in vivo)	other results
NC(N)=Nc1nc(-c2ccccc2)cs1	-1.28	2.64	3.92	–	–	Kp ([1]; brain and blood): 0.66; Kp ([5]; brain and blood): 0.661
O=[N+]([O-])c1c(Cc2ccccc2)c[nH]c1NCCSCc1ccccn1	–	–	–	6.97	–	Kp ([1]; brain and blood): 0.724; Kp ([5]; brain and blood): 0.759
CS(=O)(=O)NCCCOc1cccc(CN2CCCCC2)c1	–	–	–	4.67	–	–
CN(C)Cc1ccc(-c2cccc(Nc3[nH]ccc3[N+](=O)[O-])c2)o1	0.22	3.1	2.88	6.02	–	Kp ([1]; brain and blood): 0.545; Kp ([5]; brain and blood): 0.537
O=[N+]([O-])c1cc[nH]c1NCCSCc1ccccn1	–	–	–	6.7	0.18	–
O=C(NCCCOc1cccc(CN2CCCCC2)c1)c1ccccc1	2.18	3.97	1.79	7.79	0.58	Kp ([5]; in vivo): 0.575
N=C(N)Nc1nc(-c2cccc(N)c2)cs1	-3.19	1.41	4.6	7.33	–	Kp ([1]; brain and blood): 0.0705; Kp ([5]; brain and blood): 0.0708
CN(C)Cc1ccc(-c2cccc(CNc3[nH]ccc3[N+](=O)[O-])c2)o1	–	–	–	< 3.8	–	–
Cc1[nH]cnc1CSCCNc1[nH]ccc1[N+](=O)[O-]	–	1.04	–	7.31	–	–
CC(NCCCOc1cccc(CN2CCCCC2)c1)=C(C#N)C#N	–	–	–	< 4.9	–	–
O=[N+]([O-])c1cc[nH]c1NCCSCc1nccc2ccccc12	-0.67	2.79	3.46	6.84	–	–
CN(C)c1cc(-c2n[nH]c(N)n2)ccn1	–	–	–	5.59	–	Kp ([5]; brain and blood): 0.0676
CC(=O)Nc1cccc(-c2csc(N=C(N)N)n2)c1	–	–	–	7.36	0.018	Kp ([5]; in vivo): 0.0269
NCCCOc1cccc(CN2CCCCC2)c1	–	–	–	5.19	–	–
CC/N=C(\NC#N)NCCSCc1ncccc1Br	–	1.98	–	6.5	0.00753	Kp ([5]; in vivo): 0.00708
CN(C)Cc1ccc(CSCCNc2ncc(Cc3ccc4ccccc4c3)c(O)n2)o1	–	4.57	–	–	–	delta logP [7]: 4.1
Cc1ccc(Cc2c[nH]c(NCCSCc3ccc(CN(C)C)o3)nc2=O)cn1 [LUPITIDINE]	-1.48	2.33	3.81	7.91	–	Kp ([1]; brain and blood): 0.0884; Log Pn [8]: 2.64; Kp ([5]; brain and blood): 0.0871
O=S(=O)(NCCCOc1cccc(CN2CCCCC2)c1)c1ccccc1	–	–	–	< 4.8	–	–
CN(C)Cc1ccc(CSCCNc2[nH]ccc2[N+](=O)[O-])o1	-1.48	1.64	3.12	6.63	–	Kp ([1]; brain and blood): 0.0652; Kp ([5]; brain and blood): 0.0759
CN(C)c1cccc(-c2csc(NC(=N)N)n2)c1	–	–	–	< 3.8	–	–
CN(C)Cc1ccnc(-c2cccc(Nc3[nH]ccc3[N+](=O)[O-])c2)c1	–	–	–	6.6	0.454	Kp ([5]; in vivo): 0.525

SMILES	Log Pn [2]	logP [3]	delta Log P [4]	-Log KB [6]	Kp ([1]; in vivo)	other results
CN/C(=C\[N+](=O)[O-])NCCSCc1ccc(CN(C)C)o1 [RANITIDINE]	< -3	0.27	–	7.05	0.0586	Kp ([5]; in vivo): 0.0589
COc1cccnc1CCCCNc1ncc(Cc2ccc(C)nc2)c(=O)[nH]1 [ICOTIDINE]	–	–	–	–	–	logP [9]: 2.58; delta logP [7]: 5.18
c1ccc(NCCCOc2cccc(CN3CCCCC3)c2)nc1	3.23	4.29	1.06	6.09	4.85	Kp ([5]; in vivo): 4.9
CC(=O)NCCCOc1cccc(CN2CCCCC2)c1	0.22	2.15	1.93	7.79	0.346	Kp ([5]; in vivo): 0.347
CN(C)Cc1ccc(-c2ccc(Nc3[nH]ccc3[N+](=O)[O-])cc2)o1	–	–	–	< 4.3	–	–
CN(C)Cc1ccc(CSCCNc2[nH]cc(Cc3ccccc3)c2[N+](=O)[O-])o1	1.11	3.65	2.54	7.35	0.184	Kp ([5]; in vivo): 0.186
C/N=C(\NC#N)Nc1cccc(-c2csc(N=C(N)N)n2)c1	-2.66	–	4.26	7.84	–	Kp ([1]; brain and blood): 0.0293; Kp ([5]; brain and blood): 0.0288
FC(F)(F)CNCCCOc1cccc(CN2CCCCC2)c1	–	–	–	< 4.3	–	–
Cc1csc(N=C(N)N)n1	-2.79	–	4.03	6.27	0.873	Kp ([5]; in vivo): 0.912
Clc1cccc(Cl)c1N=C1NCCN1 [CLONIDINE]	–	–	–	–	–	delta logP [7]: 2.44
OCCCOc1cccc(CN2CCCCC2)c1	1.31	2.78	–	–	–	–
O=[N+]([O-])c1cc[nH]c1NCCSCc1ncccc1Br	-1.34	1.75	3.09	7.24	–	Kp ([1]; brain and blood): 0.214; Kp ([5]; brain and blood): 0.214
c1ccc(NCCCOc2cccc(CN3CCCCC3)c2)cc1	–	–	–	5.7	–	–
c1cc(CN2CCCCC2)cc(OCCCNc2ccc3ccccc3n2)c1	–	–	–	6.21	–	–
COc1ccc(CN(CCN(C)C)c2ccccn2)cc1 [PYRILAMINE]	–	3.3	–	–	–	delta logP [7]: 0.71
c1cc(CN2CCCCC2)cc(OCCCNc2nc3ccccc3o2)c1	–	–	–	7.19	1.42	–
N=C(N)Nc1nc(-c2ccccc2)cs1	–	–	–	5.93	–	–
CNC(=NCCSCc1csc(N=C(N)N)n1)NC#N [TIOTIDINE]	–	0.6	–	–	–	–
c1cc(CN2CCCCC2)cc(OCCCNc2nc3ccccc3s2)c1 [ZOLANTIDINE]	3.72	–	1.69	7.46	1.38	–
c1cc(CN2CCCCC2)cc(OCCCNc2nccs2)c1	–	–	–	7.41	1.98	Kp ([5]; in vivo): 2.75

— ChEMBL document CHEMBL1124065, “Development of a new physicochemical model for brain penetration and its application to the design of centrally acting H2 receptor histamine antagonists” (J Med Chem, 1988)
